Measured values taken from ChEMBL document CHEMBL4725355, “Design, Synthesis, and Preclinical Evaluation of 3-Methyl-6-(5-thiophenyl)-1,3-dihydro-imidazo[4,5-b]pyridin-2-ones as Selective GluN2B Negative Allosteric Modulators for the Treatment of Mood Disorders” (J Med Chem, 2020).

Experiments:
[1] = Displacement of 3-[3H] 1-(azetidin-1-yl)-2-[6-(4-fluoro-3-methyl-phenyl)pyrrolo[3,2-b]pyridin-1-yl]ethanone from GluN1a/GluN2B receptor in rat cortex membranes measured after 2 hrs by liquid scintillation counting method; assay type: cell membranes
Procedure, shortened: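 Rat adult cortex was homogenized in 50 mM Tris pH 7.4, and membranes were washed by centrifugation. Membranes were incubated with the [3H] pyrrolopyridine tracer and test compound for 2 h at room temperature with shaking. Non-specific binding was defined with 10 µM CP-101,606. Bound tracer was separated by filtration on PEI-soaked GF/B filters and counted by liquid scintillation. Ki was obtained from a competition fit using tracer Kd; three independent runs in duplicate.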

[2] = Metabolic stability in human liver microsomes assessed as extraction ratio at 1 uM after 5 to 60 mins in presence of NADPH by LC-MS/MS analysis; assay type: ADME, Microsome; details: time 5-60 min, read-out: ERH
Procedure, shortened: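 Human and rat liver microsomes, run in duplicate; stability reported as microsomal extraction ratio.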

[3] = Half life in Sprague-Dawley rat at 0.5 mg/kg, iv or 2.5 mg/kg, po using 1:1 PEG-400/water formulation by LC-MS/MS analysis; assay type: ADME, organism-based; details: in vivo
Procedure, shortened: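 Rats dosed 0.5 mg/kg i.v. and 2.5 mg/kg p.o., n=3 ± SD. Default vehicle is 20% HP-β-CD; one PK set used 1:1 PEG400/water and another 30% SBE-β-CD.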

[4] = Ex vivo receptor occupancy at GluN2B in Sprague-Dawley rat assessed as 3-[3H] 1-(azetidin-1-yl)-2-[6-(4-fluoro-3-methyl-phenyl)pyrrolo[3,2-b]pyridin-1-yl]-ethanone labelling at 3 mg/kg, po measured after 6 hrs by autoradiography; assay type: functional
Procedure, shortened: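 Rats dosed orally at 3 mg/kg in 20% HP-β-CD; brains taken at 0.5, 2 and 6 h. Ex vivo autoradiography of brain slices with the ³H pyrrolo[3,2-b]pyridine GluN2B tracer. Labelling expressed relative to matching brain areas of vehicle-treated animals; n=2, ± SEM.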

[5] = Drug level in Sprague-Dawley rat brain hippocampus at 0.03 mg/kg, iv after 60 min by LC-MS/MS analysis; assay type: ADME, organism-based; details: read-out: Drug uptake
Procedure, shortened: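 Single i.v. dose of 0.03 mg/kg in 50% (w/v) PEG/water, pH 7.4; rats n=3 per group, killed at 5, 10, 30, 60 and 120 min. Cerebellum, cortex, striatum and hippocampus dissected, weighed and homogenized; drug quantified by LC-MS/MS and normalized to tissue weight. P<0.05 taken as significant versus cerebellum.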

[6] = Intrinsic clearance in rat liver microsomes at 1 uM after 5 to 60 mins in presence of NADPH by LC-MS/MS analysis; assay type: ADME, Microsome; details: time 5-60 min, read-out: CLH
[7] = Intrinsic clearance in dog liver microsomes at 1 uM after 5 to 60 mins in presence of NADPH by LC-MS/MS analysis; assay type: ADME, Canis lupus familiaris, Microsome; details: time 5-60 min, read-out: CLH
Cytochrome P450 3A4 [8] = target: T1, Cytochrome P450 3A4 (Homo sapiens, UniProt P08684); experiment: Inhibition of CYP3A4 in human liver microsomes using testosterone as substrate measured after 15 mins by LC-MS/MS analysis; assay type: ADME
T1 sequence (P08684 whole entry, canonical isoform): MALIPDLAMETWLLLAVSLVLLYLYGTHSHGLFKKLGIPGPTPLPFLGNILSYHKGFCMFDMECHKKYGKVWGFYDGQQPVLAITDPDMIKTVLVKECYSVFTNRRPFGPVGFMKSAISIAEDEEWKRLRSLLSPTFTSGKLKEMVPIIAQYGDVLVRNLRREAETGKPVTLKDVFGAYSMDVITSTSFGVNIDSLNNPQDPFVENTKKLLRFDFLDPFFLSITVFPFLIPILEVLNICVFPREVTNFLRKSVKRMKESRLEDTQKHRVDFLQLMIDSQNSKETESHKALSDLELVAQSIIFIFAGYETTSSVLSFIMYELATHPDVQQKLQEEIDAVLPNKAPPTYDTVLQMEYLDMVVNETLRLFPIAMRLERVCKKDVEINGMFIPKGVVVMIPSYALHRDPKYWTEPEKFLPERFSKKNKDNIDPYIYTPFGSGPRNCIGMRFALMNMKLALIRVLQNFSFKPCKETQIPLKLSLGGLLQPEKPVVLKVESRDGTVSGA
Procedure, shortened: (§1)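 Human liver microsomes incubated with isoform-specific probe substrates and the test compound at concentrations up to 20 µM. IC50 derived from inhibition of metabolite formation; mean of two independent experiments, with known specific inhibitors as positive controls.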

Cytochrome P450 2D6 = Cytochrome P450 2D6 (Homo sapiens, UniProt P10635); experiment: Inhibition of CYP2D6 in human liver microsomes using dextromethorphan as substrate measured after 15 mins by LC-MS/MS analysis; assay type: ADME; procedure, shortened: as §1
Cytochrome P450 2D6, sequence (P10635 whole entry): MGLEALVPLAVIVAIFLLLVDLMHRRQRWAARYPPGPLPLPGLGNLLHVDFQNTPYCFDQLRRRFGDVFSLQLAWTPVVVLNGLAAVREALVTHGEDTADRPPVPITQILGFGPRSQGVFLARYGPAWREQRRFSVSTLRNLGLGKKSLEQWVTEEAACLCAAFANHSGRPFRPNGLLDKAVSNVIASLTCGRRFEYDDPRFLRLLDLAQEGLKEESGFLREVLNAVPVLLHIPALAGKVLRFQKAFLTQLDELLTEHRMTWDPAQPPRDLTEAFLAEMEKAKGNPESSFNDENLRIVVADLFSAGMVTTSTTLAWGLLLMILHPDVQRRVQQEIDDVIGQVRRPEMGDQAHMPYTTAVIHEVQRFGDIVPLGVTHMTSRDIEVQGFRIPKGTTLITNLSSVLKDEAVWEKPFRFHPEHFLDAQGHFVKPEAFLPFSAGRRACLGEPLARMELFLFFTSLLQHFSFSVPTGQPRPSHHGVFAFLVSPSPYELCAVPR

Cytochrome P450 3A4 [9] = target: T1, Cytochrome P450 3A4; experiment: Inhibition of CYP3A4 in human liver microsomes using midazolam as substrate measured after 15 mins by LC-MS/MS analysis; assay type: ADME; procedure, shortened: as §1
[10] = Cmax in mouse at 2.5 mg/kg, po by LC-MS/MS analysis; assay type: ADME, organism-based; parameters: route oral, dose 2.5 mg/kg; details: in vivo
[11] = Volume of distribution at steady state in mouse at 0.5 mg/kg, iv by LC-MS/MS analysis; assay type: ADME, organism-based; details: in vivo, read-out: Vdss
[12] = Half life in Sprague-Dawley rat at 2.5 mg/kg, po by LC-MS/MS analysis; assay type: ADME, organism-based; details: in vivo
[13] = Oral bioavailability in monkey at 0.5 mg/kg by LC-MS/MS analysis; assay type: ADME, organism-based, Macaca mulatta; details: rhesus monkey, in vivo
[14] = AUC (infinity) in monkey at 0.5 mg/kg, po by LC-MS/MS analysis; assay type: ADME, organism-based, Macaca mulatta; parameters: route oral, time infinity, dose 0.5 mg/kg; details: rhesus monkey, in vivo
[15] = AUC (infinity) in monkey at 0.1 mg/kg, iv by LC-MS/MS analysis; assay type: ADME, organism-based, Macaca mulatta; parameters: time infinity, route intravenous, dose 0.1 mg/kg; details: rhesus monkey, in vivo
[16] = Volume of distribution at steady state in monkey at 0.1 mg/kg, iv by LC-MS/MS analysis; assay type: ADME, organism-based, Macaca mulatta; details: rhesus monkey, in vivo, read-out: Vdss
[17] = Solubility of compound in 30% sulfobutylether-beta-cyclodextrin; assay type: physicochemical
Procedure, shortened: (§2)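 Solubility of the compound assessed in dosing excipients, including 30% SBE-β-CD, 50% PEG-400 and 20% HP-β-CD. The aim was a solution usable for rat dosing; the 20% HP-β-CD formulation was checked for a 0.1 mg/mL solution to support a 0.5 mg/kg dose.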

[18] = Solubility of compound in 50% polyethylene glycol 400; assay type: physicochemical; procedure, shortened: as §2
[19] = Tmax in Sprague-Dawley rat at 1000 mg/kg, po administered via gavage after 24 hrs using HPMC formulation by LC-MS/MS analysis; assay type: ADME, organism-based; details: in vivo
Procedure, shortened: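 Single oral gavage of a 5% HPMC suspension at 125, 250, 500 or 1000 mg/kg to male Sprague Dawley rats, 3 per group. Plasma was sampled at 6 time points from 0.5 to 24 h.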

[20] = AUC (0 to 24 hrs) in Sprague-Dawley rat at 1000 mg/kg, po administered via gavage after 24 hrs using HPMC formulation by LC-MS/MS analysis; assay type: ADME, organism-based; parameters: route oral, dose 1000 mg/kg, time <=24; details: in vivo
[21] = (§3) Ratio of Cmax in Sprague-Dawley rat at 250 mg/kg, po administered via gavage after 24 hrs using HPMC formulation by LC-MS/MS analysis to EC70 for ex vivo receptor occupancy at GluN2B in po dosed Sprague-Dawley rat assessed as 3-[3H] 1-(azetidin-1-yl)-2-[6-(4-fluoro-3-methyl-phenyl)pyrrolo[3,2-b]pyridin-1-yl]-ethanone labelling; assay type: ADME, organism-based
[22] = as §3, with “500” for “250”; assay type: ADME, organism-based
[23] = as §3, with “1000” for “250”; assay type: ADME, organism-based
[24] = Tmax in Sprague-Dawley rat at 500 mg/kg, po administered via gavage after 24 hrs using nanosuspension formulation by LC-MS/MS analysis; assay type: ADME, organism-based; details: in vivo
Procedure, shortened: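 Single oral gavage of a nanosuspension (API:polymer 4:1), diluted with vehicle on the dosing day, at 100, 250 or 500 mg/kg to male Sprague Dawley rats, 3 per dose. Plasma was sampled from 0.5 to 24 h.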

[25] = as §3, with “nanosuspension” for “HPMC”; assay type: ADME, organism-based

For Cn1c(=O)n(CC(=O)N2CCC2)c2cc(-c3ccc(C(F)(F)F)s3)cnc21, the Ki [1] was 0.016 µM, the hepatic extraction ratio at 1 µM [2] was < 0.3 and the half-life [3] was 0.8 h. It also gave an Occ [4] of 31%, a concentration at 1 h [5] of 20.9 ng/mL and a microsomal CLint at 1 µM [6] of 26.3 µL/min/mg. The microsomal CLint at 1 µM [7] was 14.7 µL/min/mg, the IC50 (Cytochrome P450 3A4 [8]) was > 50 µM and the IC50 (Cytochrome P450 2D6) was 15 µM. The IC50 (Cytochrome P450 3A4 [9]) was > 50 µM, the Cmax [10] was 413 ng/mL and the Vd [11] was 3.2 L/kg. It also gave a half-life [12] of 2.2 h, a bioavailability [13] of 41% and an AUC(0-inf) [14] of 385 ng·h/mL. For the same compound, the AUC(0-inf) [15] was 190 ng·h/mL, the Vd [16] was 0.8 L/kg and the solubility [17] was < 1000 µg/mL. The solubility [18] was < 1000 µg/mL, the Tmax [19] was 2.3 h and the AUC(0-t) [20] was 22300 ng·h/mL. The Ratio [21] was 8, the Ratio [22] was 9 and the Ratio [23] was 10. It also gave a Tmax [24] of 3.3 h and a Ratio [25] of 17.
